Assay results published in ChEMBL document CHEMBL2169747, “Synthesis and biological properties of highly sequence-specific-alkylating N-methylpyrrole-N-methylimidazole polyamide conjugates” (J Med Chem, 2012).
The source made the active and inactive calls. The rule behind the calls is not given here.

Key:
A549 [1] = assay: Cytotoxicity against human A549 cells assessed as cell growth inhibition after 48 hrs by microplate reader analysis; format: functional, cell-based; settings: A549, 48 h
How it was run: (§1)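 Medium was RPMI-1640 for EBC-1, A549 and DU145, and DMEM for PC-3, SK-N-SH and K562. Both media had 10% heat-inactivated FBS plus penicillin/streptomycin; cells were kept at 37 °C, 5% CO2. Cells were seeded at 5000/well and given compound from DMSO stock (final 0.1% DMSO) for 48 h. Viability was read by WST-8 colorimetry, absorbance at 450 and 600 nm, and IC50 determined.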

PC-3 = assay: Cytotoxicity against human PC3 cells assessed as cell growth inhibition after 48 hrs by microplate reader analysis; format: functional, cell-based; settings: PC-3, 48 h; how it was run: as §1
[2] = Cytotoxicity against human EBC1 cells assessed as cell growth inhibition after 48 hrs by microplate reader analysis; format: functional, cell-based; settings: EBC-1, 48 h; how it was run: as §1
SK-N-SH = assay: Cytotoxicity against human SK-N-SH cells assessed as cell growth inhibition after 48 hrs by microplate reader analysis; format: functional, cell-based; how it was run: as §1
K562 = assay: Cytotoxicity against human K562 cells assessed as cell growth inhibition after 48 hrs by microplate reader analysis; format: functional, cell-based; settings: K562, 48 h; how it was run: as §1
A549 [3] = assay: Downregulation of RABGAP1L gene expression in human A549 cells at 21 nM after 12 hrs by microarray analysis relative to control; format: functional
How it was run: (§2)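 A549 cells (RPMI-1640, 10% heat-inactivated FBS, penicillin/streptomycin, 37 °C, 5% CO2) seeded at 4 × 10^5 per 60 mm dish. Exposed 12 h to conjugate at 21, 26, 34 or 100 nM in medium with 0.1% DMSO, against 0.1% DMSO control. Whole-genome (~25 000 genes) expression profiled by microarray.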

A549 [4] = assay: Downregulation of NP_115632.1 gene expression in human A549 cells at 21 nM after 12 hrs by microarray analysis relative to control; format: functional
How it was run: (§3)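 A549 cells, 4 × 10^5 per 60 mm dish, were exposed to conjugate for 12 h in medium with 0.1% DMSO; vehicle control was 0.1% DMSO. Whole human genome (~25 000 genes) expression was profiled by microarray and expression compared with the control.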

A549 [5] = assay: Downregulation of Q8N570_HUMAN gene expression in human A549 cells at 21 nM after 12 hrs by microarray analysis relative to control; format: functional; how it was run: as §2
A549 [6] = assay: Downregulation of RS29_HUMAN gene expression in human A549 cells at 21 nM after 12 hrs by microarray analysis relative to control; format: functional; how it was run: as §2
A549 [7] = assay: Downregulation of FHIT gene expression in human A549 cells at 21 nM after 12 hrs by microarray analysis relative to control; format: functional; how it was run: as §3
DU-145 = assay: Cytotoxicity against human DU145 cells assessed as cell growth inhibition after 48 hrs by microplate reader analysis; format: functional, cell-based; settings: DU-145, 48 h; how it was run: as §1
A549 [8] = assay: Downregulation of SUPT3H gene expression in human A549 cells at 21 nM after 12 hrs by microarray analysis relative to control; format: functional; how it was run: as §2
A549 [9] = assay: Downregulation of NBEA gene expression in human A549 cells at 21 nM after 12 hrs by microarray analysis relative to control; format: functional; how it was run: as §3
A549 [10] = assay: Downregulation of SLC4A4 gene expression in human A549 cells at 21 nM after 12 hrs by microarray analysis relative to control; format: functional; how it was run: as §2
A549 [11] = assay: Downregulation of MBD3L1 gene expression in human A549 cells at 21 nM after 12 hrs by microarray analysis relative to control; format: functional; how it was run: as §3
A549 [12] = assay: Downregulation of NP_060463.1 gene expression in human A549 cells at 21 nM after 12 hrs by microarray analysis relative to control; format: functional; how it was run: as §3
A549 [13] = assay: Downregulation of CPNE4 gene expression in human A549 cells at 21 nM after 12 hrs by microarray analysis relative to control; format: functional; how it was run: as §3
A549 [14] = assay: Downregulation of PTPRK gene expression in human A549 cells at 21 nM after 12 hrs by microarray analysis relative to control; format: functional; how it was run: as §2
A549 [15] = assay: Downregulation of GABRA3 gene expression in human A549 cells at 21 nM after 12 hrs by microarray analysis relative to control; format: functional; how it was run: as §3
A549 [16] = assay: Downregulation of FMN2 gene expression in human A549 cells at 21 nM after 12 hrs by microarray analysis relative to control; format: functional; how it was run: as §3
A549 [17] = assay: Downregulation of ACTG gene expression in human A549 cells at 21 nM after 12 hrs by microarray analysis relative to control; format: functional; how it was run: as §3
A549 [18] = assay: Downregulation of SMYD3 gene expression in human A549 cells at 21 nM after 12 hrs by microarray analysis relative to control; format: functional; how it was run: as §2
A549 [19] = assay: Downregulation of HECW2 gene expression in human A549 cells at 21 nM after 12 hrs by microarray analysis relative to control; format: functional; how it was run: as §3
A549 [20] = assay: Downregulation of Q8NCR4 gene expression in human A549 cells at 21 nM after 12 hrs by microarray analysis relative to control; format: functional; how it was run: as §2
A549 [21] = assay: Downregulation of Q5VY43 gene expression in human A549 cells at 21 nM after 12 hrs by microarray analysis relative to control; format: functional; how it was run: as §2
A549 [22] = assay: Downregulation of SLC25A21 gene expression in human A549 cells at 21 nM after 12 hrs by microarray analysis relative to control; format: functional; how it was run: as §2
A549 [23] = assay: Upregulation of HES2 gene expression in human A549 cells at 21 nM after 12 hrs by microarray analysis relative to control; format: functional
How it was run: (§4)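 4 ×10^5 A549 cells seeded per 60 mm dish and treated 12 h with conjugate (21, 26, 34 or 100 nM) in medium; control medium contained 0.1% DMSO, with conjugates added as 0.1% DMSO solutions. Whole human genome (~25 000 genes) expression profiled by microarray against the DMSO control. A549 culture: RPMI-1640 with 10% heat-inactivated FBS, penicillin/streptomycin, 37 °C, 5% CO2.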

A549 [24] = assay: Upregulation of Q6NTF7 gene expression in human A549 cells at 21 nM after 12 hrs by microarray analysis relative to control; format: functional; how it was run: as §4
A549 [25] = assay: Upregulation of BTG2 gene expression in human A549 cells at 21 nM after 12 hrs by microarray analysis relative to control; format: functional; how it was run: as §4
A549 [26] = assay: Upregulation of BBC3 gene expression in human A549 cells at 21 nM after 12 hrs by microarray analysis relative to control; format: functional; how it was run: as §2
A549 [27] = assay: Upregulation of MDM2 gene expression in human A549 cells at 21 nM after 12 hrs by microarray analysis relative to control; format: functional; how it was run: as §4
A549 [28] = assay: Upregulation of CST8 gene expression in human A549 cells at 21 nM after 12 hrs by microarray analysis relative to control; format: functional; how it was run: as §4
A549 [29] = assay: Upregulation of CDKN1A gene expression in human A549 cells at 21 nM after 12 hrs by microarray analysis relative to control; format: functional; how it was run: as §4
A549 [30] = assay: Upregulation of HCK gene expression in human A549 cells at 21 nM after 12 hrs by microarray analysis relative to control; format: functional; how it was run: as §4
A549 [31] = assay: Upregulation of FDXR gene expression in human A549 cells at 21 nM after 12 hrs by microarray analysis relative to control; format: functional; how it was run: as §4
A549 [32] = assay: Upregulation of BTNL3 gene expression in human A549 cells at 21 nM after 12 hrs by microarray analysis relative to control; format: functional; how it was run: as §4
Nucleic Acid = assay: Induction of calf thymus DNA cleavage at 10 to 25 nM after 12 h by PAGE analysis; format: nucleic-acid assay; settings: in the assay text read “208-bp PCR fragment DNA” for “calf thymus DNA”
How it was run: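 5′-Texas Red-labeled 208 bp PCR fragments alkylated in 5.0 mM sodium phosphate (pH 7.0) with 10% DMF, room temperature, 12 h. Quenched with calf thymus DNA and heated 95 °C for 5 min under neutral conditions. Recovered DNA in formamide loading dye, heated 95 °C 20 min, then run on 6% denaturing polyacrylamide gel with 6.0 M urea at 1.5 kV, 40 °C.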

`CC(=O)Nc1cc(C(=O)Nc2cn(C)c(C(=O)NCCC(=O)Nc3cn(C)c(C(=O)Nc4cc(C(=O)NCCCC(=O)Nc5cc(C(=O)Nc6cc(C(=O)Nc7cc(C(=O)Nc8ccc9[nH]c(C(=O)N%10CC(CCl)c%11c%10cc(O)c%10ccccc%11%10)cc9c8)n(C)c7)n(C)c6)n(C)c5)n(C)c4)n3)n2)n(C)c1` (racemic) showed an IC50 (A549 [1]) of 0.0214 µM, an IC50 (PC-3) of 0.00603 µM and an IC50 [2] of 0.0339 µM. For the same molecule, the IC50 (SK-N-SH) was 0.0151 µM, the IC50 (K562) was 0.00776 µM and the “fold change (FC)” value (A549 [3]) was 0.132. For the same molecule, the “fold change (FC)” value (A549 [4]) was 0.154, the “fold change (FC)” value (A549 [5]) was 0.228 and the “fold change (FC)” value (A549 [6]) was 0.234. For the same molecule, the “fold change (FC)” value (A549 [7]) was 0.253, the IC50 (DU-145) was 0.00331 µM and the “fold change (FC)” value (A549 [8]) was 0.268. For the same molecule, the “fold change (FC)” value (A549 [9]) was 0.274, the “fold change (FC)” value (A549 [10]) was 0.278 and the “fold change (FC)” value (A549 [11]) was 0.294. The “fold change (FC)” value (A549 [12]) was 0.303, the “fold change (FC)” value (A549 [13]) was 0.314 and the “fold change (FC)” value (A549 [14]) was 0.334. For the same molecule, the “fold change (FC)” value (A549 [15]) was 0.343, the “fold change (FC)” value (A549 [16]) was 0.344 and the “fold change (FC)” value (A549 [17]) was 0.345. The “fold change (FC)” value (A549 [18]) was 0.345, the “fold change (FC)” value (A549 [19]) was 0.346 and the “fold change (FC)” value (A549 [20]) was 0.348. The “fold change (FC)” value (A549 [21]) was 0.354, the “fold change (FC)” value (A549 [22]) was 0.354 and the “fold change (FC)” value (A549 [23]) was 10.6. The “fold change (FC)” value (A549 [24]) was 7, the “fold change (FC)” value (A549 [25]) was 6.7 and the “fold change (FC)” value (A549 [26]) was 5.7. For the same molecule, the “fold change (FC)” value (A549 [27]) was 5.4, the “fold change (FC)” value (A549 [28]) was 5.3 and the “fold change (FC)” value (A549 [29]) was 5.2. The “fold change (FC)” value (A549 [30]) was 4.3, the “fold change (FC)” value (A549 [31]) was 2 and the “fold change (FC)” value (A549 [32]) was 2. The Activity (Nucleic Acid) was “Active”.
